Assay [1] has as its system Mast cell. The assay is described as follows: Inhibition of 48/80-induced histamine release in Wistar rat peritoneal mast cells at 2 x 10^-5 M after 5 mins. Type of assay: functional.
A further assay relates to Rattus norvegicus. The assay is described as follows: Antiallergic activity in Wistar rat assessed as inhibition of ovalbumin-induced passive cutaneous anaphylaxis reaction at 3 mg/kg, iv treated after 48 hrs of ovalbumin challenge measured after 30 mins. Type of assay: functional. In outline:
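Female Wistar rats were sensitised by intradermal antiserum (0.1 mL per site) against ovalbumin, raised in rats given ovalbumin with heat-killed Bordetella pertussis. Sites were excised at 30 min, digested in KOH overnight at 37 °C and extracted with H3PO4/acetone. Absorbance read at 620 nm; % inhibition reported.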

Assay [2] relates to Mast cell. The assay is described as follows: Inhibition of 48/80-induced histamine release in Wistar rat peritoneal mast cells at 2 x 10^-5 M after 5 mins.
In assay [3] the test system is Mast cell. The assay is described as follows: Inhibition of anti-IgE-induced histamine release in Brown Norway rat peritoneal mast cells at 2 x 10^-5 M.
For assay [4], the system named is Mast cell. The assay is described as follows: Inhibition of concanavalin A-induced histamine release in Wistar rat peritoneal mast cells. It counts as functional. The essentials:
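Female Wistar rat peritoneal mast cells, in mast cell medium (MCM) buffer. Concanavalin A at 20 µg ml-1 served as the degranulating stimulus. IC50 determined.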

Assay [5] concerns Mast cell. The assay is described as follows: Inhibition of A23187-induced histamine release in Wistar rat peritoneal mast cells. Type of assay: functional. The essentials:
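Rat peritoneal mast cells from female Wistar rats, in mast cell medium (MCM) buffer. Histamine release was elicited with A23187 at 1 µg ml-1. IC50 determined.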

The test system of assay [6] is Mast cell. The assay is described as follows: Inhibition of 48/80-induced histamine release in Wistar rat peritoneal mast cells after 5 mins. It counts as functional.
In assay [7] the test system is Mast cell. The assay is described as follows: Inhibition of vancomycin-induced histamine release in Wistar rat peritoneal mast cells. Type of assay: functional. The essentials: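 Peritoneal mast cells from female Wistar rats, in Tyrodes buffer, challenged with vancomycin at 2.52 mg mL-1 to induce degranulation. IC50 determined.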
Assay [8] concerns Mast cell. The assay is described as follows: Inhibition of anti-IgE-induced histamine release in Brown Norway rat peritoneal mast cells at 10^-5 M.

Among the data in ChEMBL document CHEMBL1154590, “Synthesis and evaluation of dimeric 1,2,3,4-tetrahydro-naphthalenylamine and indan-1-ylamine derivatives with mast cell-stabilising and anti-allergic activity” (2010) are inhibition, inhibition in vivo and IC50 values, retold here.

Active and inactive are the calls of the source. No cut-off for these calls is given here.

The term inhibition denotes the drop in the measured response relative to a control, in per cent. For the compound `CC(=O)N(C1CCCc2ccccc21)C1CC(=O)c2ccccc21` (stereo unspecified), the inhibition entry with Mast cell [1] is “inactive”.
The term inhibition in vivo denotes the relative decrease from the control value, in per cent. As for `Cc1ccc(CN(C2CCc3ccccc3C2)C2CC(=O)c3ccccc32)cc1` (stereo unspecified), in the assay with Rattus norvegicus, the inhibition in vivo at 3 mg/kg is 73%. Further, the inhibition at 20 µM in the assay with Mast cell [2] came to 68%.
With `C=CCN(C1CCCc2ccccc21)C1CC(=O)c2ccccc21` (stereo unspecified), the inhibition in vivo at 3 mg/kg in the assay with Rattus norvegicus was 72%. For the same compound, at 20 µM the inhibition in the assay with Mast cell [2] was 92%.
As for `CN(C1CCCc2ccccc21)C1CCCc2ccccc21` (stereo unspecified), the inhibition result in the assay on Mast cell [1] is “inactive”.
`C=CCN(C1CCc2ccccc2C1)C1CC(=O)c2ccccc21` (stereo unspecified): the inhibition in vivo at 3 mg/kg in the assay on Rattus norvegicus amounted to 82%. The same compound registered an inhibition at 20 µM with Mast cell [2] of 59%.
In the assay with Mast cell [2], `CN(C1CCC(=O)c2ccccc21)C1CC(=O)c2ccccc21` (stereo unspecified) returned an inhibition at 20 µM of 61%.
In the case of `CN(C1CCc2ccccc2C1)C1CC(=O)c2ccccc21` (stereo unspecified), in the assay with Rattus norvegicus, the inhibition in vivo at 3 mg/kg came to 98%. Also, the inhibition at 20 µM in the assay on Mast cell [3] stood at 95%; in the assay with Mast cell [2], 76%.
For the compound `O=C(O)c1cc(=O)c2c(OCC(O)COc3cccc4oc(C(=O)O)cc(=O)c34)cccc2o1` [CROMOLYN SODIUM], the inhibition in vivo at 3 mg/kg in the assay with Rattus norvegicus turned out to be 99%. For the same compound, in the assay on Mast cell [2], the inhibition at 20 µM turned out to be 10%.
For the compound `COc1cc(CN(C2CCc3ccccc3C2)C2CC(=O)c3ccccc32)cc(OC)c1OC` (stereo unspecified), the inhibition at 20 µM in the assay on Mast cell [1] was found to be 40%. The inhibition in vivo at 3 mg/kg with Rattus norvegicus turned out to be 70%.
Regarding `COc1ccc2c(c1)C(N(C)C1CC(=O)c3ccccc31)CCC2` (stereo unspecified), 20 µM produced 100% inhibition in the assay with Mast cell [2].
In the case of `CN(C1CCOc2ccccc21)C1CC(=O)c2ccccc21` (stereo unspecified), testing at 20 µM in the assay with Mast cell [2] gave an inhibition of 100%.
For the compound `CN(C1CCc2ccccc21)C1CCC(=O)c2ccccc21` (stereo unspecified), in the assay with Rattus norvegicus, the inhibition entry was “inactive”. In the assay with Mast cell [2], this compound gave an inhibition at 20 µM of 14%.
Take `COc1cccc2c1C(=O)CC2N(C)C1CCCc2ccccc21` (stereo unspecified): in the assay on Mast cell [1], 20 µM produced 48% inhibition.
Turning to `COc1ccc2c(c1)C(N(C)C1CCCc3ccccc31)CC2=O` (stereo unspecified), testing at 20 µM with Mast cell [1] gave an inhibition of 55%. Moreover, the inhibition in vivo at 3 mg/kg in the assay on Rattus norvegicus was 62%.
`O=C1CC(N(Cc2ccccc2)C2CCc3ccccc3C2)c2ccccc21` (stereo unspecified): the inhibition in vivo at 3 mg/kg with Rattus norvegicus stood at 79%. Moreover, in the assay with Mast cell [2], the inhibition at 20 µM turned out to be 67%.
The term IC50 denotes the concentration that inhibits the measured activity by half. As to `CN(C1CCCc2ccccc21)C1CCC(=O)c2ccccc21` (stereo unspecified), the inhibition in vivo at 3 mg/kg in the assay on Rattus norvegicus turned out to be 29%. The IC50 in the assay with Mast cell [4] stood at 2400 nM; in the assay with Mast cell [5], 38000 nM. In the assay with Mast cell [2], this compound had an inhibition at 20 µM of 99%.
As for `CN(C1CCCc2ccccc21)C1CC(=O)c2ccccc21` (stereo unspecified), the IC50 in the assay on Mast cell [6] worked out at 1500 nM; in the assay with Mast cell [7], 4700 nM; in the assay with Mast cell [4], 700 nM; in the assay with Mast cell [5], 2000 nM. The inhibition in vivo at 3 mg/kg in the assay on Rattus norvegicus stood at 13%. Also, at 10 µM the inhibition in the assay on Mast cell [8] was 68%. This compound returned an inhibition at 20 µM in the assay on Mast cell [2] of 93%.
